In the library only some 1.5% were active in any assay of this set; here they are far more common.
PREPL inhibitor = inhibitors of human prolyl oligopeptidase-like enzyme PREPL. recombinant PREPL, fluorescence polarization activity-based probe. inhibition, % at 5.96 µM. 0.68% of 320,000 active;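 also: 0% = enzyme with DMSO and 100% = wells lacking enzyme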
UCH37 DUB inh = inhibitors of human deubiquitinating enzyme UCH37 | inhibition, % (test concentration not listed) | 0.33% of 330,000 active | AID 588478 | Q9Y5K5 | purified proteasome/UCH37, Ub-AMC cleavage fluorescence;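 active = mean inhibition over replicate wells above about 20%, limit read from the data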;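 also: 0% = compound-free wells with enzyme and 100% = wells lacking proteasome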
Target sequence (Q9Y5K5 whole entry, looked up): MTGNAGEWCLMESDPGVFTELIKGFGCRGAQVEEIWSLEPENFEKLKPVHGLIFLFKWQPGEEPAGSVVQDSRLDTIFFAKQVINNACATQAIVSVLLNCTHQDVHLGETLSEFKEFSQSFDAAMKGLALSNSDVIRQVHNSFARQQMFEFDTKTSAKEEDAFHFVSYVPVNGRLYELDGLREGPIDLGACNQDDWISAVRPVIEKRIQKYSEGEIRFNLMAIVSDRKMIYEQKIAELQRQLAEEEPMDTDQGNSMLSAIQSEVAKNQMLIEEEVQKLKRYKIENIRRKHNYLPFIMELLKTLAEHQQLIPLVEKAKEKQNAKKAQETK
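Signal – fluorescence, ex 355 nm, em 460 nm · System – Proteasome-bound UCH37 · Input – 0.15 nM proteasome as dispensed · Timing – 30 min preincubation with enzyme, 25 min cleavage at room temperature · Read-out basis – percent inhibition of cleavage signal versus uninhibited and no-proteasome wells · Medium – Tris-HCl pH 7.4 with ATP-MgCl2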
Apaf-1 inh = human Apaf-1 inhibition. O14727. reconstituted apoptosome caspase-3 activity, DEVD-Rh110 fluorescence. inhibition, % at 20 µM. 0.71% of 330,000 active. AID 489030; active = inhibition of at least 40% at 20 µM;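 also: plate controls were DMSO wells for no effect and DEVD-CHO caspase inhibitor wells for full effect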
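Medium: Hepes buffer, pH 7.5 / System: biochemical Apaf-1 apoptosome reconstitution / Measured by: Rh110 fluorescence, excitation 480 nm, emission 540 nm / Times: compound with Apaf-1, dATP, procaspase-3 30 min, then 50 min reaction, room temperature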
UBC13 polyUb = inhibitors of human UBC13 polyubiquitin chain formation | P61088 | TR-FRET | inhibition, % at 20 µM | 0.47% of 330,000 active | AID 485273; in the data active = inhibition above about 45%, passing the limit was not always enough; inconclusive = no clear call, values can overlap the other calls
Target sequence (P61088 whole entry, looked up): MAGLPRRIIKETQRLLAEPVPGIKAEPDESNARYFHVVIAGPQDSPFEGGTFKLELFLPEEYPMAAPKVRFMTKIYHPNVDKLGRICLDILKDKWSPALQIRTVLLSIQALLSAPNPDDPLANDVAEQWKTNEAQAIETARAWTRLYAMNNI
PREPL confirm = confirmation of human PREPL enzyme inhibitors. shares compounds with PREPL inhibitor. recombinant PREPL, fluorescence polarization activity probe. inhibition, % at 5.96 µM. 67% of 2,000 active. AID 2803;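 also: 0% = protein with DMSO and 100% = wells lacking protein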
Casp3 UBC13 ctr = inhibits human caspase-3 in UBC13 counter-screen. shares compounds with UBC13 polyUb. Recombinant caspase-3, Caspase-Glo 3/7 luminescence, 60 min. inhibition, % at 20 µM. 4% of 1,400 active. AID 488856;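 active = mean inhibition across replicates above about 26%, limit read from the data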;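 also: plate controls were DMSO with caspase-3 for no effect and DMSO wells lacking enzyme for full effect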
UBC13 conf = confirmation of human UBC13 polyubiquitin inhibitors; inhibition, % at 10 µM; UBC13 polyubiquitination, TR-FRET, biochemical; 68% of 1,400 active; AID 488859; shares compounds with UBC13 polyUb; in the data active = inhibition above about 45%; inconclusive = no clear call, values can overlap the other calls
Apaf-1 inh conf = Apaf-1 inhibition, single-dose confirmed; shares compounds with Apaf-1 inh; reconstituted apoptosome, caspase-3 DEVD-Rh110 fluorescence; inhibition, % at 20 µM; 25% of 1,800 active; AID 504614;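 active = mean inhibition of at least 40% at 20 µM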;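 also: plate controls were DMSO wells for no effect and DEVD-CHO caspase inhibitor control wells for full effect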
Rh110 interf inh = counter-screen for Apaf-1 inhibitors: fluorescence interference; shares compounds with Apaf-1 inh; Rh110 fluorescence interference, quenched caspase reaction; activation (fluorescence interference), % at 20 µM; 1,800 tested, under 10 active;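 active = signal rise of 40% or more at 20 µM, treated as a fluorescence artifact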
Fluor interf inh = shows fluorescence interference in the Apaf-1 inhibitor assay format. fluorescence interference counterscreen, Apaf-1 assay format. IC50, µM. 460 tested, under 10 active. shares compounds with Apaf-1 inh; call rule not given here
Starred values were filed as active, the others as inactive; i = inactive; ? = inconclusive; nt = not tested or not shown. Rule as the data show it, unless noted: active = inhibition above about 43%; inactive = the rest.

SMILES	PREPL inhibitor	UCH37 DUB inh	Apaf-1 inh	UBC13 polyUb	PREPL confirm	others
Cc1ccccc1N1C(=O)NC(=O)/C(=C\c2cc(Br)c(N3CCOCC3)o2)C1=O	4	23*	-15	-280	nt
COc1cc2c(cc1O)[C@@H]1Cc3ccc(OC)c(O)c3CN1CC2	10	2	93*	-30	nt	Apaf-1 inh conf=58*;Rh110 interf inh=-4;Fluor interf inh=>100
CCCCn1c(NC(=O)c2ccc(Br)o2)c(C(=O)OCC)c2nc3ccccc3nc21	43	nt	79*	-36	nt
O=C1NC(=O)N(Cc2ccccc2)C(=O)/C1=C\c1ccco1	15	1	14	-33	nt
CCCCn1c(C)c(C(=O)OCC)c2c(CN3CCCC3)c(O)ccc21	55*	1	10	16	34
CN1C(=O)NC(=O)/C(=C/c2ccc([N+](=O)[O-])o2)C1=O	-1	22*	-1	-33	nt
CCOc1cccc(=NC2CCCCC2)c2c(C)n(C)c(C)c12	48*	12	-16	-133	50*
CCC(C)NC(=O)c1c(N)n(CCCOC)c2nc3ccccc3nc12 (stereo not given)	9	i	91*	-8	nt	Apaf-1 inh conf=59*;Rh110 interf inh=9;Fluor interf inh=>100
CC1=NCCc2c1[nH]c1ccccc21	57*	-22	27	8	27
Cc1ccc(CNC(=O)COC(=O)c2nc(-c3ccccc3)oc2C)cc1	-12	2	3	2	nt
Cc1cc2c(C(F)(F)F)cc(=O)oc2c2c1NCCC2	6	-30	5	2	nt
COc1ccc2[nH]c(C)c(CCNCc3cc(OC)c4c(c3)OCO4)c2c1	74*	4	-4	13	66*
C1=C(c2c[nH]c3ccccc23)CCNC1	62*	nt	10	96*	63*
CC(=O)N/C(=C\c1ccccc1)C(=O)OC(C)C(=O)c1ccccc1 (stereo not given)	3	2	2	2	nt
CN1CCN(CCCN2c3ccccc3Sc3ccc(Cl)cc32)CC1	63*	1	57*	97*	55*	Casp3 UBC13 ctr=1;UBC13 conf=99*;Apaf-1 inh conf=14;Rh110 interf inh=6
CCCCOCCCn1c(N)c(C(=O)OC(C)COC)c2nc3ccccc3nc21 (stereo not given)	2	i	0	14	nt
Cc1ccc(CN2CCSc3ccc(C(=O)N4CCC5(CC4)OCCO5)cc32)cc1	82*	-102	19	15	74*
Cc1c2ccncc2c(C)c2c1[nH]c1ccccc12	28	-6	67*	39	nt	Apaf-1 inh conf=37;Rh110 interf inh=12
CC(C)Nc1ccc(Nc2ccccc2)cc1	77*	4	18	3	55*
Cc1[nH]c2ccccc2c1CCCNC1CCCCC1	45*	3	-20	13	34
CCN(CC)c1ccc(C=Nc2sc3c(c2C#N)C2CCN3CC2)c(O)c1	nt	8	nt	nt	nt
CN1CCc2cc3c(c4c2C1Cc1ccccc1-4)OCO3 (stereo not given)	46*	nt	91*	-118	40	Apaf-1 inh conf=67*;Rh110 interf inh=9;Fluor interf inh=>100
CCCCn1c(N)c(C(=O)NCCN2CCOCC2)c2nc3ccccc3nc21	14	-459	37	-8	nt
COc1ccc2c(c1)c(CCN)c(C)n2Cc1ccccc1	45*	2	13	15	42
O=[N+]([O-])c1ccc(N2CCCCC2)c2ncccc12	12	4	5	-74	nt
SMILES	PREPL inhibitor	UCH37 DUB inh	Apaf-1 inh	UBC13 polyUb	PREPL confirm	others
O=P(C(=NO)N1CCOCC1)(N1CCOCC1)N1CCOCC1	nt	7	nt	nt	nt
CCOC(=O)c1c(N)n(CCN2CCCCC2)c2nc3ccccc3nc12	19	i	-7	0	nt
CC(C)N1CC=C(c2c[nH]c3ccccc23)CC1	-28	3	1	-21	nt
CC(CC(c1ccccc1)c1c(O)c2ccccc2oc1=O)=NNC(N)=S (stereo not given)	nt	1	nt	nt	nt
NCCCCCC(=O)OC1N=C(c2ccccc2Cl)c2cc(Br)ccc2NC1=O (stereo not given)	59*	3	0	22	46*
O=c1[nH]c(=S)n(-c2ccc(Br)cc2)c(O)c1C=Nc1ccc(N2CCOCC2)cc1	14	6	15	-16	nt
C=CCn1c(O)c(C(CC)=NCCc2c[nH]c3ccccc23)c(=O)[nH]c1=O	49*	5	0	11	52*
CC(Cc1ccccc1)NC(=O)C(c1ccc(N)cc1)c1ccc(N)cc1 (stereo not given)	50*	3	0	5	33
CCC(=NCCO)c1c(O)n(C2CCCCC2)c(=O)[nH]c1=O	-2	5	-9	3	nt
Cc1ccc(NC(=O)CCSc2ccccc2)c(C)c1	1	1	-9	0	nt
C=C[C@@H]1C[C@@]1(C)[C@@H](NP(=O)(c1ccccc1)c1ccccc1)c1ccccc1	48*	2	12	10	48*
O=c1cc(C(F)(F)F)c2cc3c4c(c2o1)CCCN4CCC3	56*	-9	2	-2	55*
NCCCC(=O)OC1N=C(c2ccccc2Cl)c2cc(Br)ccc2NC1=O (stereo not given)	5	4	-3	17	nt
COC(=O)[C@]1(C)C[C@H]1[C@H](NP(=O)(c1ccccc1)c1ccccc1)c1ccccc1	-3	0	2	-6	nt
CN1C(=O)C(=Cc2ccc(N3CCCCCC3)o2)C(=O)N(C)C1=S	-24	15	8	i	nt
COC(=O)[C@@H]1C[C@H]1[C@@H](NP(=O)(c1ccccc1)c1ccccc1)c1ccccc1	11	1	10	3	nt
O=C1NC(=O)C(C(CC(=O)c2ccccc2)c2ccccc2)C(=O)N1 (stereo not given)	-8	1	-3	-26	nt
Nc1c(C(=O)NCCN2CCOCC2)c2nc3ccccc3nc2n1Cc1ccccc1	19	-292	82*	-1	nt
COc1cc(O)cc2c1C(=O)OC(C)CCCC(=O)CCCC=C2 (stereo not given)	nt	5	nt	nt	nt
COc1ccc2c3c([nH]c2c1)C(C)NCC3 (stereo not given)	67*	-64	26	6	4
O=C(c1ccc2c(c1)N(Cc1ccc(F)cc1)CCS2)N1CCC2(CC1)OCCO2	67*	-128	15	18	63*
COC(=O)[C@H]1C[C@@H]1[C@H](NP(=O)(c1ccccc1)c1ccccc1)c1ccccc1	47*	5	7	-5	47*
Cc1ccccc1C(=O)NN=Cc1ccc(Sc2ccccn2)o1	nt	1	nt	nt	nt
C[C@H]1CC=C[C@H]2[C@H](O)[C@H](C)[C@@](C)(O)[C@H]3[C@H](Cc4ccccc4)NC(=O)[C@]32[C@H](O)C=C[C@](C)(O)C1	nt	0	nt	nt	nt

High-throughput results (PubChem BioAssay)
